From PMC12783166 (Clinical Pharmacokinetics, 2025)
Values joined by “and” are separate entries in the source; they are usually repeats but may differ in a detail not shown here. Identical values can stand only once. “Also recorded” adds a separate entry of the source.

Columns and labels:
[1] = Phase 3 population PK model; format: in vivo, human
Summary of the method: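 Nonlinear mixed-effects model fitted by FOCE with interaction to pooled plasma and dried-blood-spot LC-MS/MS concentrations from 12 phase 1, 1 phase 2b/3 and 1 phase 3 study (healthy participants and migraine patients, single/multiple oral doses). Plasma LLOQ 0.1 or 1.0 ng/mL, DBS 2.5 ng/mL. Below-LLOQ samples and |CWRES| > 6 excluded. Log-normal IIV. Covariates added stepwise (ΔOFV 6.63, P < 0.01).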

[2] = Covariate evaluation of model-predicted 60 mg steady-state exposures; format: in vivo, human
Summary of the method: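 Final population model predicted steady-state AUC24 and Cmax for 60 mg once daily in EM phase 2b/3, EM phase 3 and CM phase 3 patients. Covariates included renal function, age, sex, weight, race and comedication with BCRP inhibitors, BCRP substrates or statins. Each subgroup is given as a geometric mean ratio with 95% CI against its reference group.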

[3] = cited from earlier work
[4] = test system: calcitonin gene-related peptide receptor; details: plasma concentration threshold; cited from earlier work
[5] = test system: cytochrome P450 3A4 (CYP3A4); details: cited from earlier work
OATP1B1 = details: cited from earlier work
[6] = Phase 3 Model, fractional covariate effect
[7] = Phase 3 Model, multiple rifampin doses and a single atogepant dose
[8] = Phase 3 Model, proportional residual error
[9] = Phase 3 Model, single-dose atogepant and single-dose rifampin
[10] = model-predicted steady state, 60 mg daily
[11] = oral administration of a 60-mg dose

- Blood concentrations as percentage of those in plasma ([1]; Phase 3 Model): 57.3%
- Blood-plasma ratio ([1]; Phase 3 Model): 0.573
- Effect of concomitant statins on CL/F and Frel ([1]; Phase 3 Model): not found to have a significant effect
- Fraction zero-order absorption (Fk0) ([1]; Phase 3 Model): 0.693
- Frel at the 60-mg dose compared with the 10-mg dose ([1]; Phase 3 Model): approximately 1.24 fold
- Higher Frel with coadministration of itraconazole ([1]; Phase 3 Model): 1.95 fold
- IIV on CL/F ([1]; Phase 3 Model): 15.6 % CV
- IIV on Frel ([1]; Phase 3 Model): 48.4 % CV
- IIV on Q/F ([1]; Phase 3 Model): 68.6 % CV
- IIV on Tk0 ([1]; Phase 3 Model): 40.4 % CV
- IIV on V2/F ([1]; Phase 3 Model): 77.5 % CV
- IOV on Frel ([1]; Phase 3 Model): 19.3 % CV
- Duration zero-order absorption [Tk0 (h)] ([1]; Phase 3 Model, 60 mg reference dose): 0.908 h
- Residual variability error term ([1]; Phase 3 Model, CGP-PK-02): 22.8 % CV
- Residual variability error term ([1]; Phase 3 Model, EM phase 2b/3 study): 58.5 % CV
- Lower CL/F with coadministration of quinidine ([1]; Phase 3 Model, P-gp inhibitor): 28.5%
- Residual variability error term ([1]; Phase 3 Model, all phase 1 studies except CGP-PK-02): 30.7 % CV
- CovQ/F,V2/F ([1]; Phase 3 Model, covariance of IIV): 0.422
- Food effect on ALAG [1, 6]: 0.672
- Itraconazole effect on Frel [1, 6]: 0.949
- Rifampin effect on Frel after first dose [1, 6]: 1.42
- Rifampin effect on Frel following multiple doses [1, 6]: −0.248
- Apparent clearance healthy participants [CL/F (L/h)] ([1]; Phase 3 Model, healthy participants): 22.9 L/h
- Absorption lag time following a high-fat meal ([1]; Phase 3 Model, high-fat meal): 0.46 h
- Decrease of Frel with multiple rifampin doses [1, 7]: 24.8%
- Increase of CL/F with multiple rifampin doses [1, 7]: 1.82 fold
- Apparent clearance patients [CL/F (L/h)] ([1]; Phase 3 Model, patients with EM): 17.4 L/h
- CL/F lower in patients than in healthy participants ([1]; Phase 3 Model, patients with EM vs healthy participants): 23.7%
- Residual variability error term ([1]; Phase 3 Model, phase 3 studies): 49.1 % CV
- Exponential dose effect on Frel ([1]; Phase 3 Model, power exponent, dose/60 mg): 0.119
- σprop [1, 8]: 0.307
- σprop (ADVANCE and PROGRESS studies) [1, 8]: 0.491
- σprop (study CGP-MD-01) [1, 8]: 0.585
- σprop (study CGP-PK-02) [1, 8]: 0.228
- Lower CL/F with severe hepatic impairment ([1]; Phase 3 Model, relative to normal liver function or mild or moderate hepatic impairment): 36.6%
- Higher Frel with single-dose rifampin [1, 9]: 2.4 fold
- Lower CL/F with single-dose rifampin [1, 9]: ~ 13% and 12.8%
- Lower CL/F with coadministration of itraconazole ([1]; Phase 3 Model, strong CYP3A4 inhibitor): 66.2%
- ω^2CL/F ([1]; Phase 3 Model, variance of IIV): 0.0243
- ω^2Frel ([1]; Phase 3 Model, variance of IIV): 0.234
- ω^2Q/F ([1]; Phase 3 Model, variance of IIV): 0.471
- ω^2V2/F ([1]; Phase 3 Model, variance of IIV): 0.601
- ω^2tk0 ([1]; Phase 3 Model, variance of IIV): 0.163
- ω^2IOVFrel ([1]; Phase 3 Model, variance of IOV): 0.0373
- Lag time [ALAG (h)] ([1]; Phase 3 Model, without food): 0.276 h
- Vd/F ([1]; human, plasma, oral): 86.1 L
- Effect of mild or moderate renal impairment on atogepant PK ([2]; model-predicted): no clinically relevant effect
- Change of Cmax with BCRP inhibitors [2, 10]: No change; also recorded: no impact
- Decrease of AUC24 with use of BCRP inhibitors [2, 10]: 1%
- Decrease of AUC24 with use of BCRP substrates [2, 10]: 3%
- Decrease of Cmax with use of BCRP substrates [2, 10]: 3%
- Increase of AUC24 with use of statins [2, 10]: 14%
- Increase of Cmax with use of statins [2, 10]: 13%
Structure (SMILES): C[C@@H]1[C@H](c2c(F)ccc(F)c2F)C[C@H](NC(=O)c2cnc3c(c2)C[C@@]2(C3)C(=O)Nc3ncccc32)C(=O)N1CC(F)(F)F [atogepant, Atogepant]
- Exponential weight effect on V1/F ([1]; Phase 3 Model, power exponent, body weight/76.8 kg): 0.411
- Effect of age, BCRP inhibitors, BCRP substrates, statins, body weight, race, renal function and sex on steady-state AUC24 and Cmax ([2]; model-predicted, 60 mg daily, compared with reference groups): < 20%
- Area under the concentration–time curve (AUC) ([3]; 60-mg dose): ~ 3470 ng h/mL
- Dose proportionality of PK [3]: dose-proportional up to a 300-mg single dose and multiple doses of 170 mg/day
- Food effect [3]: no clinically significant food effect
- Half-life (t1/2) [3]: ~ 11 h
- Accumulation ([3]; multiple doses): no accumulation
- Maximum plasma concentration (Cmax) [3, 11]: ~ 740 ng/mL
- Time to achieve a pharmacologically effective concentration [3, 11]: ≤ 30 min
- EC90 (effective concentration that results in 90% inhibition of the CGRP receptor) [4]: 8.4 ng/mL
- Metabolizing enzyme [5]: primarily metabolized by cytochrome P450 3A4 (CYP3A4)
- Transporter substrate status (OATP1B1): substrate
